Assay results from ChEMBL document CHEMBL3804803, “Pyrrolopyrimidine Derivatives as Novel Inhibitors of Multidrug Resistance-Associated Protein 1 (MRP1, ABCC1)” (J Med Chem, 2016).

Assays:
[1] = molecular target: T1, Multidrug resistance-associated protein 1 (Homo sapiens, UniProt P33527); assay: Inhibition of MRP1 in human H69AR cells incubated for 20 mins measured […] by calcein-AM accumulation assay; format: cell-based
Procedure, shortened: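 H69 AR cells, about 60,000 per well in Krebs-HEPES buffer pH 7.4. Incubated 20 min at 37 °C, 5% CO2 with compound (100 nM–100 µM solutions, 20 µL in 200 µL final volume). Calcein AM then added (20 µL of 3.125 µM). Fluorescence (ex 485/em 520 nm, 37 °C) read every 60 s. Slope between min 5 and 30 plotted against log concentration; four-parameter logistic fit; ≥3 experiments in duplicate.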

[2] = molecular target: T1, Multidrug resistance-associated protein 1; assay: Inhibition of MRP1 in human H69AR cells assessed as daunorubicin accumulation preincubated for 15 mins measured after 180 mins by flow cytometry; format: cell-based
Procedure, shortened: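 H69 AR cells, about 60,000 per well in culture medium. Preincubated 15 min with compound diluted in unsupplemented medium, then daunorubicin added (20 µL of 30 µM solution). Held 180 min at 37 °C, 5% CO2, protected from light, to reach steady state. Cells resuspended; flow cytometry with 488 nm excitation, FL3 ≥670 nm. IC50 from four-parameter logistic with variable Hill slope; ≥3 independent experiments in duplicate.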

[3] = Inhibition of P-gp in human A2780/ADR cells after 30 mins by calcein AM accumulation assay; format: cell-based; settings: 0.5 h
[4] = molecular target: T2, Broad substrate specificity ATP-binding cassette transporter ABCG2 (Homo sapiens, UniProt Q9UNQ0); assay: Inhibition of BCRP (unknown origin) expressed in MDCK2 cells assessed as pheophorbide A accumulation preincubated for 20 mins measured after 120 mins by flow cytometry; format: cell-based, MDCK-II
T2 sequence (Q9UNQ0 whole entry): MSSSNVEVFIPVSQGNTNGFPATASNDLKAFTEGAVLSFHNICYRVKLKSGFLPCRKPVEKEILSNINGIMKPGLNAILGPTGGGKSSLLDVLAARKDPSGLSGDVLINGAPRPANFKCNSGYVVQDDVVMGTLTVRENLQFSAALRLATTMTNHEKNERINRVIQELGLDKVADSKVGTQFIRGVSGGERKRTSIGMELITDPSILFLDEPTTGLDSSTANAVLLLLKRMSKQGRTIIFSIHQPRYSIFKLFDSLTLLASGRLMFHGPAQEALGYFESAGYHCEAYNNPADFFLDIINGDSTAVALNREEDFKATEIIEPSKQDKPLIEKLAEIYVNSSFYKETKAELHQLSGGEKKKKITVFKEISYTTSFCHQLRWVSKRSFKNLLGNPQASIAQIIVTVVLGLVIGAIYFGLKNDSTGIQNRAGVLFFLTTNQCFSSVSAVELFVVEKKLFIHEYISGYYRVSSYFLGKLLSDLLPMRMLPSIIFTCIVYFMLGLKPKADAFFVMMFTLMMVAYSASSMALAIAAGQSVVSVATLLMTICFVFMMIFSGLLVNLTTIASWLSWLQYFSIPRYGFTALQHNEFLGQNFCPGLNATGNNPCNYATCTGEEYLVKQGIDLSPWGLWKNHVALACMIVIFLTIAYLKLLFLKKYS
Procedure, shortened: (§1)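 MDCK II BCRP cells (GFP detected in FL1 to monitor BCRP expression), about 45,000 per well. Preincubated 20 min at 37 °C, 5% CO2 with compound (1–100 µM solutions, 20 µL into 200 µL final volume). Pheophorbide A added (20 µL of 5 µM solution) for 120 min to reach steady state. Cells resuspended, then flow cytometry: 488 nm excitation, FL3 ≥670 nm. […] The four-parameter logistic top was constrained to Ko143; ≥3 experiments in duplicate.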

[5] = species: Homo sapiens; assay: Inhibition of P-gp (unknown origin) at 10 uM after 30 mins by calcein AM accumulation assay
[6] = molecular target: T3, BCRP (ABCG2) (Homo sapiens, UniProt Q9UNQ0); assay: Inhibition of BCRP (unknown origin) expressed in MDCK2 cells assessed as pheophorbide A accumulation at 10 uM preincubated for 20 mins measured after 120 mins by flow cytometry; format: cell-based, MDCK-II; settings: MDCK2 cells expressing BCRP, probe pheophorbide A; procedure, shortened: as §1
T3 sequence (Q9UNQ0 whole entry): T2 sequence (Q9UNQ0 whole entry)

[7] = molecular target: T1, Multidrug resistance-associated protein 1; assay: Inhibition of MRP1 in human H69AR cells incubated for 20 mins measured every 60 seconds by calcein-AM accumulation assay
[8] = Cytotoxicity against human H69AR cells overexpressing MRP1 assessed as reduction in cell viability at 10 uM after 72 hrs by MTT assay; format: cell-based; settings: for Activity: h69ar, 72 h, 10 µM
Procedure, shortened: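 H69 AR cells, about 20,000 per well, 72 h at 37 °C in humidified CO2 with compound at 10 µM. MTT (5 mg/mL, 20 µL) added for 1 h, then DMSO solubilization and absorbance 570 nm with 690 nm background. Viability scaled between plain medium (100%) and 10% DMSO (0%). ≥3 independent experiments in duplicate.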

[9] = Cytotoxicity against human H69AR cells overexpressing MRP1 assessed as growth inhibition after 72 hrs by MTT assay; format: cell-based
Procedure, shortened: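 H69 AR cells, about 20,000 per well, exposed 72 h at 37 °C in humidified CO2 to test compound diluted in culture medium (100 nM to 100 µM solutions, 20 µL added to 180 µL cells). Then MTT (5 mg/mL, 20 µL) for 1 h, formazan taken up in DMSO, absorbance 570 nm minus 690 nm. Plain medium set 100% viability, 10% DMSO 0%. GI50 from variable-slope nonlinear fit; ≥3 independent experiments in duplicate.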

[10] = molecular target: T1, Multidrug resistance-associated protein 1; settings: h69ar, 72 h, 1 µM
[11] = molecular target: T1, Multidrug resistance-associated protein 1; settings: h69ar, 72 h, 5 µM
[12] = molecular target: T1, Multidrug resistance-associated protein 1; settings: h69ar, 72 h, 10 µM
[13] = molecular target: T1, Multidrug resistance-associated protein 1; assay: Inhibition of MRP1 in daunorubicin resistant human H69AR cells assessed as potentiation of daunorubicin-induced growth inhibition at 1 to 10 uM after 72 hrs by MTT assay relative to control; format: cell-based

T1 sequence (P33527 whole entry): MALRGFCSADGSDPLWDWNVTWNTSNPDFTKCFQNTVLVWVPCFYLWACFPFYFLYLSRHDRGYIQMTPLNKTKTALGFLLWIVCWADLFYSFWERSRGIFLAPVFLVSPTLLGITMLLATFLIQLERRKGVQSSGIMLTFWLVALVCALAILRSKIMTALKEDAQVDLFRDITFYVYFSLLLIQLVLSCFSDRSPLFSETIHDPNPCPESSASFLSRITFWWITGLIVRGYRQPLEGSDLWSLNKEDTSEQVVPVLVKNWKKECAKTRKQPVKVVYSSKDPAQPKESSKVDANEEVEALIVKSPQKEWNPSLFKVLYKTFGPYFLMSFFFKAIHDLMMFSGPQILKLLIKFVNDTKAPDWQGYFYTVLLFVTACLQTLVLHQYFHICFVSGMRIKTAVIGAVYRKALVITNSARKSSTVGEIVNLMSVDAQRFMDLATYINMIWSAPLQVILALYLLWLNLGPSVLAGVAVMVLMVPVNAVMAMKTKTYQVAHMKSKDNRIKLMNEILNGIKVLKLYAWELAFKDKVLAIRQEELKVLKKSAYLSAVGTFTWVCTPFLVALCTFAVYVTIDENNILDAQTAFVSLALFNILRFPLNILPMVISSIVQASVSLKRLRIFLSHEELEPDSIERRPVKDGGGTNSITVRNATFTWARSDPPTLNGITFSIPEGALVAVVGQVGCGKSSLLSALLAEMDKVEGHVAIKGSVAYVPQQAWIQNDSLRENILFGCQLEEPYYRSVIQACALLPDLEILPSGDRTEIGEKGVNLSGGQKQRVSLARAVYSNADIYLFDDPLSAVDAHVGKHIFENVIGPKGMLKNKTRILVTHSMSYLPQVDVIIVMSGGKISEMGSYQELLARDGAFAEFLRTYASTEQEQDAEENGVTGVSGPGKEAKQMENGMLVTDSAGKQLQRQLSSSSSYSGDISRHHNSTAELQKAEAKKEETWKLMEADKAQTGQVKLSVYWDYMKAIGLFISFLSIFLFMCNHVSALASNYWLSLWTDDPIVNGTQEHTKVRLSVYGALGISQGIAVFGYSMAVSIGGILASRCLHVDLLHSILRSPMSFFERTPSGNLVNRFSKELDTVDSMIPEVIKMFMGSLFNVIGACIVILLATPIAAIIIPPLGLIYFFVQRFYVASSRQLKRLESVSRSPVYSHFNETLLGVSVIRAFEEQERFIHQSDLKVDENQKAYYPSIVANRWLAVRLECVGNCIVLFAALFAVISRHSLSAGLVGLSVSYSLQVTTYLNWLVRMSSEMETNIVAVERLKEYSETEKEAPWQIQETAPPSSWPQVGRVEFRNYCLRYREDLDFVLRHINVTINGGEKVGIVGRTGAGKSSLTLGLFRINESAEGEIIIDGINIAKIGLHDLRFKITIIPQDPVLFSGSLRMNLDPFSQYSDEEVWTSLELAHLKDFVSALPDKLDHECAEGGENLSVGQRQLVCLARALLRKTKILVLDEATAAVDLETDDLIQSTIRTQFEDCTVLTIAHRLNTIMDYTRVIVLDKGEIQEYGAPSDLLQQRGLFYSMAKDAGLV

Compound	IC50 [1]	IC50 [2]	IC50 [3]	IC50 [4]	inhibition [5]	inhibition at 2 h, 10 µM [6]	IC50 [7]	Activity [8]	GI50 at 72 h [9]	cytotoxicity at 72 h, 10 µM ([8]; H69AR cells overexpressing MRP1, read-out: INH)	GI50 [10]	GI50 [11]	GI50 [12]	fold change (FC) [13]
N#Cc1c2n(c3c(N4CCN(C(c5ccccc5)c5ccccc5)CC4)ncnc13)CCCCC2	1950 nM	1010 nM	28600 nM	8710 nM	> 25%	> 25%	–	–	–	–	–	–	–	–
N#Cc1cn(CCCc2ccccc2)c2c(N3CCN(CCc4ccccc4)CC3)ncnc12	–	586 nM	–	–	> 25%	< 25%	956 nM	–	–	–	–	–	–	–
N#Cc1c2n(c3c(N4CCN(Cc5ccccc5)CC4)ncnc13)CCCC2	–	636 nM	32300 nM	8240 nM	> 25%	> 25%	671 nM	–	–	–	–	–	–	–
N#Cc1c2n(c3c(N4CCN(CCc5ccccc5)CC4)ncnc13)CCCCC2	833 nM	643 nM	19200 nM	9940 nM	> 25%	> 25%	–	Non-toxic	79800 nM	–	–	–	–	–
CN1CCN(c2ncnc3c(C#N)c4n(c23)CCCC4)CC1	–	2870 nM	–	4250 nM	> 25%	> 25%	5060 nM	–	–	–	–	–	–	–
N#Cc1cn(-c2ccccc2)c2c(N3CCN(CCc4ccccc4)CC3)ncnc12	–	340 nM	6820 nM	–	> 25%	< 25%	750 nM	–	23600 nM	40%	–	–	–	–
N#Cc1c2n(c3c(N4CCN(CCc5ccccc5)CC4)ncnc13)CCCC2	–	197 nM	18800 nM	8190 nM	> 25%	> 25%	370 nM	Non-toxic	39900 nM	–	–	–	–	–
CCn1cc(C#N)c2ncnc(N3CCN(CCc4ccccc4)CC3)c21	–	789 nM	–	–	> 25%	< 25%	1060 nM	–	–	–	–	–	–	–
N#Cc1cn(CCc2ccccc2)c2c(N3CCN(CCc4ccccc4)CC3)ncnc12	–	1120 nM	32500 nM	–	> 25%	< 25%	1020 nM	–	–	–	–	–	–	–
N#Cc1c2n(c3c(N4CCNCC4)ncnc13)CCCC2	–	10800 nM	–	–	> 25%	> 25%	27300 nM	Non-toxic	60600 nM	–	2940 nM	2480 nM	1830 nM	–
N#Cc1c2n(c3c(NCCCc4ccccc4)ncnc13)CCCC2	–	2840 nM	–	6070 nM	> 25%	> 25%	2500 nM	Non-toxic	132000 nM	–	2410 nM	751 nM	450 nM	–
N#Cc1c2n(c3c(N4CCN(C(c5ccccc5)c5ccccc5)CC4)ncnc13)CCCC2	–	1070 nM	–	14300 nM	> 25%	> 25%	1620 nM	–	–	–	–	–	–	–
N#Cc1cn(CCCc2ccccc2)c2c(N3CCN(Cc4ccccc4)CC3)ncnc12	–	2360 nM	–	–	> 25%	< 25%	3150 nM	–	–	–	–	–	–	–
N#Cc1c2n(c3c(NCc4ccccc4)ncnc13)CCCC2	–	8800 nM	–	15800 nM	> 25%	> 25%	14200 nM	–	–	–	–	–	–	–
N#Cc1cn(Cc2ccccc2)c2c(N3CCN(Cc4ccccc4)CC3)ncnc12	–	876 nM	–	–	> 25%	< 25%	2770 nM	–	–	–	–	–	–	–
N#Cc1c2n(c3c(NCCc4ccccc4)ncnc13)CCCC2	–	4980 nM	–	–	> 25%	> 25%	8370 nM	–	–	–	–	–	–	–
N#Cc1cn(C2CC2)c2c(N3CCN(CCc4ccccc4)CC3)ncnc12	–	200 nM	–	–	> 25%	< 25%	247 nM	Non-toxic	36000 nM	–	–	–	–	10
Cn1cc(C#N)c2ncnc(N3CCN(CCc4ccccc4)CC3)c21	–	700 nM	–	–	> 25%	< 25%	714 nM	–	–	–	–	–	–	–
N#Cc1c2n(c3c(Nc4ccccc4)ncnc13)CCCC2	–	9410 nM	–	7680 nM	> 25%	> 25%	14200 nM	–	–	–	–	–	–	–
N#Cc1cn(-c2ccccc2)c2c(N3CCN(Cc4ccccc4)CC3)ncnc12	–	866 nM	–	–	> 25%	< 25%	1220 nM	–	–	–	–	–	–	–
CCCn1cc(C#N)c2ncnc(N3CCN(CCc4ccccc4)CC3)c21	–	418 nM	41900 nM	–	> 25%	< 25%	543 nM	–	–	–	–	–	–	–
N#Cc1c2n(c3c(N4CCN(c5ccccc5)CC4)ncnc13)CCCCC2	8980 nM	15100 nM	–	–	> 25%	> 25%	–	–	–	–	–	–	–	–
CC(C)n1cc(C#N)c2ncnc(N3CCN(CCc4ccccc4)CC3)c21	–	1240 nM	–	–	> 25%	< 25%	821 nM	–	–	–	–	–	–	–
N#Cc1cn(CCc2ccccc2)c2c(N3CCN(Cc4ccccc4)CC3)ncnc12	–	983 nM	–	–	> 25%	< 25%	910 nM	–	–	–	–	–	–	–
N#Cc1c2n(c3c(N4CCN(c5ccccc5)CC4)ncnc13)CCCC2	–	2900 nM	–	5910 nM	> 25%	> 25%	2560 nM	–	–	–	–	–	–	–
N#Cc1cn(Cc2ccccc2)c2c(N3CCN(CCc4ccccc4)CC3)ncnc12	–	623 nM	10600 nM	–	> 25%	< 25%	1000 nM	–	–	–	–	–	–	–
